VIM-2 inh: inhibitors of Pseudomonas aeruginosa VIM-2 metallo-beta-lactamase; inhibition, % at 5.6 µM; hit rate 0.89% among 290,000; purified VIM-2, nitrocefin hydrolysis, epi-absorbance fluorescence; AID 1527;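 active = inhibition above the mean of all tested compounds plus 3 SD, cutoff set per screening run, cut at about 7.5% in these data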;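 also: red hydrolysis product quenches plate fluorescence so inhibitors raise well fluorescence; 0% = enzyme with DMSO and 100% = DMSO without enzyme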
PvdQ acylase: P. aeruginosa PvdQ acylase inhibition. hit rate 0.063% among 340,000. purified PvdQ acylase, fluorescence plate reader. inhibition, % at 10 µM; in the data active = inhibition above about 30%, passing the limit was not always enough;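 also: 0% = vehicle neutral wells and 100% = reference inhibitor wells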
IMP-1 inhibitor: inhibitors of Pseudomonas aeruginosa IMP-1 metallo-beta-lactamase. AID 1556. hit rate 0.45% among 290,000. inhibition, % at 5.6 µM. purified IMP-1, nitrocefin hydrolysis, epi-absorbance fluorescence;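 active = inhibition above the mean plus 3 SD of all compounds in the same screening run, cut at about 4.5% in these data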;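 also: 0% = IMP-1 with DMSO and 100% = DMSO wells lacking enzyme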
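System: Purified IMP-1 | Read-out basis: Percent enzyme inhibition | Controls: IMP-1 with DMSO as 0%, enzyme-free DMSO as 100% | Replicates: One well per compound | Doses: 5.6 µM nominal single concentration | Detection: Epi-absorbance fluorescence, 480 nm excitation, 530 nm emission | Incubation: 25 °C, 15 min preincubation, 25 min reaction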
PHOSPHO1 block: blocks human PHOSPHO1 phosphatase activity; AID 1565; recombinant PHOSPHO1, absorbance phosphatase assay; Q8TCT1; inhibition, % at 13.3 µM; hit rate 1.1% among 290,000; in the data active = inhibition above about 60%
Target sequence (Q8TCT1 whole entry, looked up): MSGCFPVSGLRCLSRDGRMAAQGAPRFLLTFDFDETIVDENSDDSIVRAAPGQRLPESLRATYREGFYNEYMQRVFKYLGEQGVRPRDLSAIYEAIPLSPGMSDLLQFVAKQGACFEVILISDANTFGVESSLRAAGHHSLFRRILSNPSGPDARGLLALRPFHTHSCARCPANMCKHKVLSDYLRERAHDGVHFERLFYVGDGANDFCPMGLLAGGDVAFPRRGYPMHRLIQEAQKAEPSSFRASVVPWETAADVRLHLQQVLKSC
Yeast superoxide: lowers age-related superoxide in aged yeast cells; S. cerevisiae aged cells, superoxide DHE fluorescence; active compounds read low; superoxide response (% of plate mean), % at 10 µM; hit rate 0.18% among 330,000; AID 2690;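 active = superoxide response under a set limit, about three screen SD below normal, cut at about 65% in these data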;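 also: yeast aged for seven days with compound at 30 °C before DHE staining; 100% = average MFI of all compound-treated wells on the plate with controls excluded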
The depositor's hits bear a star. This is a sample that favours compounds with a hit; in the whole collection about 2.2% have one here.

`CCCCc1nc2cc(C(=O)NCc3cc(C)n(C)n3)ccc2o1` gave VIM-2 inh -3, PvdQ acylase 2, IMP-1 inhibitor -4, PHOSPHO1 block 36 and Yeast superoxide 98.
COc1ccccc1Nc1nc(-c2sc(NC(=O)C(C)(C)C)nc2C)cs1 was read as VIM-2 inh -2, PvdQ acylase 1, IMP-1 inhibitor -3, PHOSPHO1 block 67* and Yeast superoxide 103.
For Cc1ccc(/C=C2\SC(=S)N(Cc3ccccc3)C2=O)o1 the results were VIM-2 inh 1, PvdQ acylase -8, IMP-1 inhibitor 0, PHOSPHO1 block 67* and Yeast superoxide 107.
For Cc1ccc(C)c(C(=O)CSc2n[nH]c(C)n2)c1 the results were VIM-2 inh -3, PvdQ acylase -14, IMP-1 inhibitor -1, PHOSPHO1 block 47 and Yeast superoxide 95.
Screening Cc1ccc(-c2nc(C(=O)NCCCN3CCOCC3)cc3c2[nH]c2ccccc23)cc1 returned VIM-2 inh 1, PvdQ acylase -12, IMP-1 inhibitor -3, PHOSPHO1 block 23 and Yeast superoxide 121.
O=C(CSc1nnc(NC(=O)c2cccc(Cl)c2)s1)NCC1CCCO1 (configuration not stated) was read as VIM-2 inh 8.6*, PvdQ acylase -13, IMP-1 inhibitor -2, PHOSPHO1 block 18 and Yeast superoxide 97.
Nc1nc(NCCCN2CCOCC2)nc(Nc2ccc(F)cc2)c1[N+](=O)[O-] was read as VIM-2 inh 8.1*, PvdQ acylase -5, IMP-1 inhibitor 0, PHOSPHO1 block -11 and Yeast superoxide 98.
Screening Cc1occc1-c1n[nH]c(=S)n1-c1ccccc1 returned VIM-2 inh 8.7*, PvdQ acylase -18, IMP-1 inhibitor -5, PHOSPHO1 block 1 and Yeast superoxide 106.
`CN(C(=O)c1cccc(NC(=O)Cc2cccc(NC(=O)C3CCCN(C(=O)C4CCC4)C3)c2)c1)C1CCC1` (configuration not stated) gave PvdQ acylase -10.
For N#CC(c1ccccc1)c1ccc(=O)[nH]n1 (configuration not stated) the results were VIM-2 inh 0, PvdQ acylase 9, IMP-1 inhibitor 0, PHOSPHO1 block 12 and Yeast superoxide 86.
For CCc1cc(-c2n[nH]c(=S)n2-c2cccc(C)c2)cs1 the results were VIM-2 inh -1, PvdQ acylase -1, IMP-1 inhibitor -3, PHOSPHO1 block 92* and Yeast superoxide 96.
CCCn1c(=O)c(C(=O)Nc2ncccc2O)c(O)c2ccccc21 was read as VIM-2 inh -3, PvdQ acylase -15, IMP-1 inhibitor -3, PHOSPHO1 block -18 and Yeast superoxide 92.
CCO/C(=C/c1sc2ccc(OC)cc2[n+]1CCCS(=O)(=O)[O-])CC was read as VIM-2 inh -4, PvdQ acylase -5, IMP-1 inhibitor -3, PHOSPHO1 block 32 and Yeast superoxide 86.
Screening C/C(=N\O)c1ccc(Cl)c(Cl)c1 returned VIM-2 inh -3, IMP-1 inhibitor -1, PHOSPHO1 block -59 and Yeast superoxide 98.
Screening Cc1ccc2oc(=O)c3cc(C(=O)NCCCN4CCCCCC4)sc3c2c1 returned VIM-2 inh 9.6*, PvdQ acylase 3, IMP-1 inhibitor 1, PHOSPHO1 block 28 and Yeast superoxide 108.
`COc1ccccc1NC(=O)COC(=O)C1=NN(c2ccccc2)C(=O)CC1` gave PvdQ acylase 2 and Yeast superoxide 89.
For COC(=O)c1cc(S(=O)(=O)NCCc2ccc(C)cc2)c[nH]1 the results were VIM-2 inh -1, PvdQ acylase 0, IMP-1 inhibitor -4, PHOSPHO1 block 46 and Yeast superoxide 104.
For Cc1ccc(COc2ccsc2C(=O)O)cc1 the results were VIM-2 inh 3, PvdQ acylase -15, IMP-1 inhibitor -4 and PHOSPHO1 block 61*.
`O=C(NCCNC(=O)c1cc(OCC(F)(F)F)ccc1OCC(F)(F)F)Nc1cccc(C(F)(F)F)c1` gave VIM-2 inh 1, PvdQ acylase -8, IMP-1 inhibitor 7.0*, PHOSPHO1 block 2 and Yeast superoxide 84.
Cc1ccc(OCC(=O)Nc2ccc(C(N)=O)cc2)cc1 was read as VIM-2 inh -2, PvdQ acylase -9, IMP-1 inhibitor -3, PHOSPHO1 block 26 and Yeast superoxide 93.
`COC(=O)c1cc(N=C(N)N=C(N)N)cc(C(=O)OC)c1` gave VIM-2 inh 9.0*, PvdQ acylase 2, IMP-1 inhibitor -3, PHOSPHO1 block 46 and Yeast superoxide 91.
Screening C[n+]1ccc(/C=C/c2ccc(Br)cc2)cc1 returned VIM-2 inh -3, PvdQ acylase -3, IMP-1 inhibitor 8.3*, PHOSPHO1 block -67 and Yeast superoxide 100.
Cc1ccc(C)c(C(=O)OCC(=O)Nc2cccc(S(=O)(=O)N3CCCCC3)c2)c1 was read as PvdQ acylase -10 and Yeast superoxide 133.
`CC(C)NC(=O)CN1CCN(Cc2nc(C(c3ccccc3)c3ccccc3)no2)CC1` gave VIM-2 inh -3, PvdQ acylase -3, IMP-1 inhibitor -2, PHOSPHO1 block 35 and Yeast superoxide 94.
Screening CCOC(=O)c1ccc(NC(=O)Nc2cccc(C)n2)cc1 returned VIM-2 inh -3, PvdQ acylase -6, IMP-1 inhibitor -3, PHOSPHO1 block 38 and Yeast superoxide 107.
Screening COc1cccc(-c2cc(C(F)(F)F)nc(-n3cncn3)n2)c1 returned VIM-2 inh 8.7*, PvdQ acylase -5, IMP-1 inhibitor -4, PHOSPHO1 block 10 and Yeast superoxide 93.
`CC1CCc2c(c3ccccc3n2C(=O)CCl)C1` (configuration not stated) gave VIM-2 inh 5, PvdQ acylase -9, IMP-1 inhibitor -1, PHOSPHO1 block 3 and Yeast superoxide 101.
For CC(=O)N/C(=C\c1ccccc1)C(=O)OCC(=O)NC1CCS(=O)(=O)C1 (configuration not stated) the results were PvdQ acylase -12 and Yeast superoxide 74.
`CCc1nc(Nc2ccccc2)c2oc3ccccc3c2n1` gave VIM-2 inh 1, PvdQ acylase -10, IMP-1 inhibitor -2, PHOSPHO1 block 43 and Yeast superoxide 102.
Screening Cc1cccc(C)c1NC(=O)COC(=O)c1ccccc1[N+](=O)[O-] returned VIM-2 inh -1, PvdQ acylase 3, IMP-1 inhibitor -1, PHOSPHO1 block 63* and Yeast superoxide 104.
For Nc1c(C(=O)NCc2ccco2)sc2nc(N3CCOCC3)c3c(c12)CCCC3 the results were VIM-2 inh 8, PvdQ acylase -26, IMP-1 inhibitor 1, PHOSPHO1 block 92* and Yeast superoxide 100.
Screening Cc1cc(C)n(Cc2n[nH]c(=S)n2Cc2ccccc2)n1 returned VIM-2 inh 2, PvdQ acylase -8, IMP-1 inhibitor -1, PHOSPHO1 block 90* and Yeast superoxide 95.
Screening CC(C)OC(=O)CC(=O)c1sc2nc3c(cc2c1N)CN(C)CC3 returned VIM-2 inh 3, IMP-1 inhibitor 1, PHOSPHO1 block 82* and Yeast superoxide 107.

Source: PubChem BioAssay
